Measured values pooled from the literature.
Protocols differ between the studies behind these lines.
Read-out: cell growth or viability

Cc1cccc(-c2cccc(C)n2)n1.Cc1cccc(-c2cccc(C)n2)n1.F[P-](F)(F)(F)(F)F.F[P-](F)(F)(F)(F)F.[Ru+2].c1ccc2cc(-c3nc4c5cccnc5c5ncccc5c4[nH]3)ccc2c1 — EC50 (SK-MEL-28; resazurin; dark): 31.8 µM
N.N.[Cl][Pt][Cl] — IC50 (HEK293; MTT; 72 h): 28.4 µM
Cc1cccc2[nH]cc(CNCC3(N4CCCC4)COC3)c12 — viability (T98G; 30 µM; 48 h): 60.1%
CNCCN(C)C(=O)Oc1c(Cl)c(C)nc(C)c1-c1ccc(Oc2ccc(OC(F)(F)F)cc2)cc1 — IC50 (HEK293): > 10 µM
N.N.[Cl][Pt][Cl] — EC50 (SK-MEL-28; resazurin; dark): 2.8 µM
Cc1c(C)c2c(c(C)c1O)CC[C@](C)(C(=O)NC1CCC(CN3CCC(c4c[nH]c5ccccc45)CC3)CC1)O2 (stereo partly drawn) — IC50 (HEK293): > 10 µM
N.N.[Cl][Pt][Cl] — IC50 (NCI-H1975; MTT; 72 h): 6 µM
Cc1cccc(-n2ncc(Cl)c(Cl)c2=O)c1 — IC50 (NCI-H1975; resazurin; 96 h): 0.14 µM
CCCCCCCSc1ccc(CC(C)NCC(O)c2cccc(Cl)c2)cc1 (stereo not drawn) — IC50 (HEK293): > 10 µM
Cc1ccc2c(CNCC3(N4CCCC4)COC3)c[nH]c2c1 — viability (T98G; 30 µM; 48 h): 98.5%
Cc1cc(O)cc2c(C3CCN(CC4CCN(C(=O)/C=C/c5ccc(Cl)c(Cl)c5)CC4)CC3)c[nH]c12 — IC50 (HEK293): > 10 µM
O=S(=O)([O-])C(F)(F)F.OCc1ccnc(-c2cc(CO)ccn2)c1.[Ru+2].c1cc[cH-]c1.c1ccc(P(c2ccccc2)c2ccccc2)cc1 — IC50 (HEK293; MTT; 48 h): 6.7 µM
